Laboratory results reported in ChEMBL document CHEMBL4028909, “Discovery of an Orally Bioavailable Benzofuran Analogue That Serves as a β-Amyloid Aggregation Inhibitor for the Potential Treatment of Alzheimer's Disease” (J Med Chem, 2018).

What was measured:
[1] = system: Mus musculus; assay: Reversal of cognitive deficit in double APP/PS1 transgenic Alzheimer's disease mouse model assessed as increase in spatial memory function by measuring spontaneous alternation at 100 mg/kg, po qd administered for 8 weeks by Y maze test (reference value: 52.64 +/- 4.15%); assay type: functional
Outline: (§1)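 APP/PS1 double transgenic mice, 29 weeks old, dosed orally once daily at 30 or 100 mg/kg for eight weeks. Y-maze spontaneous alternation (%) was then measured against vehicle-treated mice, and mice were watched for apparent toxicity.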

[2] = Initial concentration in mouse at 3 mg/kg, iv; assay type: ADME, organism-based; details: in vivo
Outline: (§2)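 Mice received a single dose of 3 mg/kg i.v. or 3, 10 or 30 mg/kg orally. Plasma concentration-time profiles were analysed for AUC from zero to infinity and to the last measured time (hr*ng/mL), Cmax (ng/mL, C0 after i.v.), Tmax and terminal half-life (hr), and oral bioavailability (%).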

[3] = AUC in po dosed dog; assay type: ADME, organism-based, Canis lupus familiaris; details: in vivo
[4] = system: Mus musculus; assay: Reversal of cognitive deficit in double APP/PS1 transgenic Alzheimer's disease mouse model assessed as increase in spatial memory function by measuring spontaneous alternation at 30 mg/kg, po qd administered for 8 weeks by Y maze test (reference value: 52.64 +/- 4.15%); assay type: functional; outline: as §1
[5] = Half-life in po dosed ICR mouse; details: in vivo
[6] = Cmax in mouse at 3 mg/kg, po; assay type: ADME, organism-based; design: dose 3 mg/kg, route oral; details: in vivo; outline: as §2
[7] = system: Mus musculus; assay: Reversal of cognitive deficit in amyloid beta (1 to 42)-treated Alzheimer's disease ICR mouse model assessed as increase in spatial memory function by measuring spontaneous alternation at 10 mg/kg, po administered for 3 consecutive days by Y maze test relative to control; assay type: functional
Outline: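 Acute AD model: preformed Aβ aggregates injected directly into the brains of normal mice to induce acute neurotoxicity. Compound given orally for three consecutive days, then the Y-maze was run. Read-out is percentage of spontaneous alternation, compared against normal and vehicle-treated mice.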

[8] = Oral bioavailability in monkey; assay type: ADME, organism-based, Macaca mulatta; details: rhesus monkey, in vivo
[9] = Cmax in mouse at 10 mg/kg, po; assay type: ADME, organism-based; design: dose 10 mg/kg, route oral; details: in vivo; outline: as §2
[10] = Oral bioavailability in ICR mouse; assay type: ADME, organism-based; details: in vivo
[11] = Half-life in po dosed dog; details: in vivo
[12] = Half-life in po dosed monkey; details: rhesus monkey, in vivo
[13] = system: Rattus norvegicus; assay: Volume of distribution at steady state in po dosed rat; assay type: ADME, organism-based; details: in vivo
[14] = Half life in po dosed rat; assay type: ADME, organism-based; details: in vivo
[15] = Ratio of AUC in ICR mouse brain to AUC in ICR mouse plasma at 10 mg/kg, po measured at 1 hr; assay type: ADME, organism-based; details: read-out: Ratio AUC
Outline: (§3)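 ICR mice (n=3) given a single oral dose of 10 mg/kg. Brain and plasma were sampled over nine hours, at 0.333, 1, 3, 6 and 9 h. Kp was calculated as AUC_brain/AUC_plasma.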

[16] = Ratio of AUC in ICR mouse brain to AUC in ICR mouse plasma at 10 mg/kg, po measured at 9 hrs; assay type: ADME, organism-based; details: read-out: Ratio AUC; outline: as §3
[17] = Oral bioavailability in mouse at 10 mg/kg; assay type: ADME, organism-based; details: in vivo; outline: as §2
[18] = Cmax in po dosed rat; assay type: ADME, organism-based; design: route oral; details: in vivo
[19] = Oral bioavailability in mouse at 30 mg/kg; assay type: ADME, organism-based; details: in vivo; outline: as §2
[20] = Ratio of AUC in ICR mouse brain to AUC in ICR mouse plasma at 10 mg/kg, po measured at 3 hrs; assay type: ADME, organism-based; details: read-out: Ratio AUC; outline: as §3
[21] = Oral bioavailability in rat; assay type: ADME, organism-based; details: in vivo
[22] = Terminal half life in mouse at 30 mg/kg, po; assay type: ADME, organism-based; details: in vivo, read-out: beta t1/2 (converted)
Outline: (§4)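 Mouse pharmacokinetics: single i.v. dose of 3 mg/kg, or oral doses of 3, 10 and 30 mg/kg. Plasma concentration–time curves gave T1/2 (terminal, hr), Tmax (hr), Cmax, AUC and bioavailability (%).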

[23] = system: HT-22; assay: Cytotoxicity against mouse HT22 cells assessed as effect on cell viability at 1.25 to 10 uM after 18 hrs by MTT assay; assay type: cell-based; details: ht-22, 18 h
Outline: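 Mouse HT22 cells were treated with compound alone at the stated concentrations, without Aβ aggregates. Viability was read by MTT.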

[24] = Ratio of AUC in ICR mouse brain to AUC in ICR mouse plasma at 10 mg/kg, po measured at 6 hrs; assay type: ADME, organism-based; details: read-out: Ratio AUC; outline: as §3
[25] = molecular target: T1, Cytochrome P450 1A2 (Homo sapiens, UniProt P05177); assay: Inhibition of CYP1A2 in human liver microsomes preincubated for 5 mins followed by addition of NADPH generating system measured after 20 mins by LC-MS/MS analysis; assay type: ADME
T1 sequence (P05177 whole entry): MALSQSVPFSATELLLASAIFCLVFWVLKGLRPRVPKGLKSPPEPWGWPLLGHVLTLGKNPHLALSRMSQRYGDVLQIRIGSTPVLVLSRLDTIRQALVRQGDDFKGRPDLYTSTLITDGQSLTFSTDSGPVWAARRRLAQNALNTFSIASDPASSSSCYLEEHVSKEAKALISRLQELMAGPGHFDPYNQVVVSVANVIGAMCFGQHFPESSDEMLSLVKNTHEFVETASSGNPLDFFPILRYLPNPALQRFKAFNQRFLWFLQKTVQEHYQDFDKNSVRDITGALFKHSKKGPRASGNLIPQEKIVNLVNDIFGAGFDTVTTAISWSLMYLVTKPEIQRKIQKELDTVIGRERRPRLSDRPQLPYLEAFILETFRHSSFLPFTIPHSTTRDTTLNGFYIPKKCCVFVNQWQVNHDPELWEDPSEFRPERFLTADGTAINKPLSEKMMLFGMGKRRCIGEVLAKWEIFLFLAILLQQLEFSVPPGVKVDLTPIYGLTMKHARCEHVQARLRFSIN
Outline: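 Inhibition of each CYP isozyme (1A2, 2A6, 2C8, 2C9, 2C19, 2D6, 3A4) was measured in human liver microsomes. IC50 values were reported in μM.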

[26] = Tmax in mouse at 10 mg/kg, po; assay type: ADME, organism-based; details: in vivo; outline: as §4
[27] = Ratio of AUC in ICR mouse brain to AUC in ICR mouse plasma at 10 mg/kg, po measured at 0.333 hrs; assay type: ADME, organism-based; details: read-out: Ratio AUC; outline: as §3
[28] = AUClast in mouse at 10 mg/kg, po; assay type: ADME, organism-based; design: dose 10 mg/kg, route oral, time 0 - last; details: in vivo; outline: as §2
[29] = Tmax in mouse at 3 mg/kg, po; assay type: ADME, organism-based; details: in vivo; outline: as §4
[30] = Cmax in po dosed ICR mouse; assay type: ADME, organism-based; design: route oral; details: in vivo
[31] = AUC in po dosed rat; assay type: ADME, organism-based; details: in vivo
[32] = system: Mus musculus; assay: AUC (infinity) in mouse at 3 mg/kg, iv; assay type: ADME, organism-based; design: dose 3 mg/kg, route intravenous, time infinity; details: in vivo; outline: as §2

Question: With `COCCCc1ccc2oc(-c3ccc(OC)c(OC)c3)cc2c1` as the compound, how does the Activity [1] read?
Answer: The Activity was 63.93%.

Question: And the C0 [2]?
Answer: Its C0 is 4870 ng/mL.

Question: And the AUC [3]?
Answer: Its AUC is 4190 ng·h/mL.

Question: What about the Activity [4] of the same compound?
Answer: Its Activity is 63.73%.

Question: What about the t1/2 [5] of the same compound?
Answer: Its t1/2 is 5.87 h.

Question: And the Cmax [6]?
Answer: Its Cmax is 102 ng/mL.

Question: And the Activity [7]?
Answer: Its Activity is 73.07%.

Question: What about the bioavailability [8] of the same compound?
Answer: The bioavailability was 70%.

Question: And the Cmax [9]?
Answer: The Cmax was 660 ng/mL.

Question: What about the bioavailability [10] of the same compound?
Answer: Its bioavailability is 83.3%.

Question: What about the t1/2 [11] of the same compound?
Answer: The t1/2 was 1.4 h.

Question: What about the t1/2 [12] of the same compound?
Answer: The t1/2 was 12.9 h.

Question: What about the Vdss [13] of the same compound?
Answer: The Vdss was 10 L/kg.

Question: And the half-life [14]?
Answer: Its half-life is 3.8 h.

Question: What about the Kp at 1 h [15] of the same compound?
Answer: Its Kp at 1 h is 1.5.

Question: What about the Kp at 9 h [16] of the same compound?
Answer: The Kp at 9 h was 1.4.

Question: What about the bioavailability [17] of the same compound?
Answer: Its bioavailability is 51.9%.

Question: What about the Cmax [18] of the same compound?
Answer: The Cmax was 421 ng/mL.

Question: And the bioavailability [19]?
Answer: The bioavailability was 79.1%.

Question: What about the Kp at 3 h [20] of the same compound?
Answer: The Kp at 3 h was 1.2.

Question: What about the bioavailability [21] of the same compound?
Answer: The bioavailability was 51%.

Question: What about the half-life [22] of the same compound?
Answer: The half-life was 3.3 h.

Question: And the Activity [23]?
Answer: Its Activity is “Non-Toxic”.

Question: And the Kp at 6 h [24]?
Answer: The Kp at 6 h was 1.2.

Question: And the IC50 [25]?
Answer: The IC50 was > 50 µM.

Question: What about the Tmax [26] of the same compound?
Answer: Its Tmax is 0.7 h.

Question: And the Kp at 0.333 h [27]?
Answer: The Kp at 0.333 h was 1.2.

Question: And the AUC(0-t) [28]?
Answer: Its AUC(0-t) is 2240 ng·h/mL.

Question: And the Tmax [29]?
Answer: The Tmax was 0.7 h.

Question: And the Cmax [30]?
Answer: The Cmax was 944 ng/mL.

Question: What about the AUC [31] of the same compound?
Answer: Its AUC is 4200 ng·h/mL.

Question: What about the AUC [32] of the same compound?
Answer: Its AUC is 1325.1 ng·h/mL.
